Experimental data: ChEMBL document CHEMBL1158160, “Diarylheptanoids, new phytoestrogens from the rhizomes of Curcuma comosa: Isolation, chemical modification and estrogenic activity evaluation” (2008)

Experiments:
HeLa [1] = assay: Estrogenic activity in human HeLa cells assessed as ERbeta gene transcriptional activity at 10 nM after 24 hrs by RT-PCR relative to 17-beta-estradiol; type: functional
Method in brief: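 Steroid-depleted HeLa cells (24 h in phenol red-free DMEM, 5% charcoal-stripped FBS) treated 24 h with compound at 10^-8 M final. 17β-Estradiol at 10^-8 M was the positive control and 0.01% DMSO the negative. RNA isolated and converted to cDNA. ERβ PCR: 32 cycles (94 °C 30 s, 56 °C 30 s, 72 °C 30 s), final extension 7 min.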

HeLa [2] = assay: Estrogenic activity in human HeLa cells assessed as Bcl-xL gene transcriptional activity at 10 nM after 24 hrs by RT-PCR relative to 17-beta-estradiol; type: functional
Method in brief: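 HeLa cells grown in DMEM with 5% FBS (37 °C, 5% CO2, 24 h), then moved to phenol red-free DMEM with 5% charcoal-stripped FBS for 24 h. Exposed to 10^-8 M compound (final) for 24 h. Controls: 10^-8 M 17β-estradiol, 0.01% DMSO. Total RNA extracted, reverse transcribed. Bcl-xL PCR: 28 cycles (94 °C 30 s, 60 °C 30 s, 72 °C 30 s), same profile as HPRT.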

SMILES	Activity (HeLa [1]) [%]	Activity (HeLa [2]) [%]
O=C(/C=C/C=C/c1ccccc1)CCc1ccc(O)cc1	87.75	74.54
Oc1ccc(CC[C@@H](O)CC/C=C/c2ccccc2)cc1O	51.5	45.98
CC(=O)O[C@@H](CC/C=C/c1ccccc1)CCc1ccccc1	75.5	71.06
COc1ccc(CCC(=O)/C=C/C=C/c2ccccc2)cc1	72	76.77
O[C@@H](CCCCc1ccccc1)CCc1ccccc1	37.03	40
C(=C\C=C\c1ccccc1)/C=C/Cc1ccccc1	76.46	77.5
CC(=O)Oc1ccc(CCC(=O)CC/C=C/c2ccccc2)cc1	84	75.3
CC(=O)Oc1ccc(CCC(=O)/C=C/C=C/c2ccccc2)cc1	68.45	49.82
COc1ccc(CCC(=O)CC/C=C/c2ccccc2)cc1	58.51	71.4
O=C(CC/C=C/c1ccccc1)CCc1ccccc1	85.45	74.3
O[C@@H](/C=C/C=C/c1ccccc1)CCc1ccccc1	75.42	62.51
CO[C@@H](CC/C=C/c1ccccc1)CCc1ccccc1	74.97	72.5
O=C(/C=C/c1ccc(O)cc1)CCCCc1ccccc1	70.33	74.41
O=c1c(-c2ccc(O)cc2)coc2cc(O)cc(O)c12 [GENISTEIN]	75.51	72.85
O[C@@H](CC/C=C/c1ccccc1)CCc1ccccc1	42.48	52.85
O=C(/C=C/CCc1ccccc1)CCc1ccc(O)cc1	50.86	47.08
O=C(CCCCc1ccccc1)CCc1ccccc1	57.5	42.18
O=C(/C=C/C=C/c1ccccc1)CCc1ccccc1	33.72	43.97
CC(=O)O[C@@H](/C=C/C=C/c1ccccc1)CCc1ccccc1	58.36	47.96
Oc1ccc(CC[C@@H](O)CC/C=C/c2ccccc2)cc1	52.5	57.73
CC(=O)O[C@@H](CCCCc1ccccc1)CCc1ccccc1	58.97	55
O=C(CC/C=C/c1ccccc1)CCc1ccc(O)cc1	90.56	78.51
